Reference: ChEMBL document CHEMBL1140721, “Development of potent purine-derived nitrile inhibitors of the trypanosomal protease TbcatB” (J Med Chem, 2008)

Legend:
Cathepsin B = Cathepsin B (Homo sapiens, UniProt P07858); experiment: Inhibition of human liver cathepsin B
Procedure, shortened: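 Human liver enzyme at 0.56 ng/mL final in sodium acetate pH 5.5 buffer with 4 mM DTT, 0.01% Triton X-100, 0.5 mM EDTA. 20 min room-temperature preincubation with inhibitor, then Z-Arg-Arg-AMC (10 µM final). Quadruplicate. Sigmoidal IC50 fit.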

Trypanosoma brucei = experiment: Antitrypanosomal activity against Trypanosoma brucei; type: functional, organism-based
Procedure, shortened: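 Culture-adapted bloodstream T. brucei grown in HMI-9 with pen/strep, 10% heat-inactivated FBS and 10% Serum Plus at 37 °C, 5% CO2, diluted to 1 × 10^4 cells/mL. Inhibitor added from DMSO, 48 h at 37 °C, then 1 h room-temperature equilibration. Cell Titer Glo luminescence read after 8 min. Quadruplicate. IC50 by curve fitting. Values shift up to 10-fold with FBS lot.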

Procathepsin L = Procathepsin L (Homo sapiens, UniProt P07711); experiment: Inhibition of human liver cathepsin L
Procedure, shortened: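 Inhibitor preincubated 20 min at room temperature before Z-Phe-Arg-AMC (10 µM final). Initial rate from fluorescence (ex 350/em 460 nm) over 10 min. Quadruplicate. Sigmoidal IC50 fit.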

[1] = biological target: T1, Cathepsin B-like cysteine protease (Trypanosoma brucei, UniProt Q6R7Z5); experiment: Inhibition of Trypanosoma brucei cathepsin B-like cysteine protease
T1 sequence (Q6R7Z5 whole entry): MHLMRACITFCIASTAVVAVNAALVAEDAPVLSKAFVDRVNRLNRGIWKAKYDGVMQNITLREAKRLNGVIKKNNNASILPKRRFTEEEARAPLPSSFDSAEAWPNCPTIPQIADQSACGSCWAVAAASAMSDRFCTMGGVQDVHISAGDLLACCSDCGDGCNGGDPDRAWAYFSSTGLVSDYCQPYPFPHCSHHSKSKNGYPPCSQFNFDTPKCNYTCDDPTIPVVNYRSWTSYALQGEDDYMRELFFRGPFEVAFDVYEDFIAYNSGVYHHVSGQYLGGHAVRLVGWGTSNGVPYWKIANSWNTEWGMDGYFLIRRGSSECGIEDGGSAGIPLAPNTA
Procedure, shortened: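 Recombinant TbcatB zymogen expressed in Pichia pastoris, purified by HIC and anion exchange, titrated with CA074; 35 nM final. Inhibitor preincubated 20 min at room temperature, then Z-Phe-Arg-AMC (10 µM final). Initial rate from fluorescence (ex 350/em 460 nm) over 10 min. Triplicate. Sigmoidal IC50 fit.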

Procathepsin L, sequence (P07711 whole entry): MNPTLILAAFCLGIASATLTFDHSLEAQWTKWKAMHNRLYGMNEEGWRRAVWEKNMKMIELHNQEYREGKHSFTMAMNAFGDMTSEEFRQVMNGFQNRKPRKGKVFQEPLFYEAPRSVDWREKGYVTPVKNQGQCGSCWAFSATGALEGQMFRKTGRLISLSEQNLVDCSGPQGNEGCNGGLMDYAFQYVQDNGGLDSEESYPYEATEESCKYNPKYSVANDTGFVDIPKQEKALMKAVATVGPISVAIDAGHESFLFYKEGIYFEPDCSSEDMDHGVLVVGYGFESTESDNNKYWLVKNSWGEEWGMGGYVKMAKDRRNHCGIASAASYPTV

| SMILES | IC50 (Cathepsin B) | EC50 (Trypanosoma brucei) | IC50 (Procathepsin L) | IC50 [1] | IC50 (Trypanosoma brucei) |
| --- | --- | --- | --- | --- | --- |
| CCCCn1cnc2c(NC(C)c3ccccc3)nc(C#N)nc21 (stereo not drawn) | > 30 µM |  | 9.4 µM | > 25 µM | 1.5 µM |
| CC(Nc1nc(C#N)nc2c1ncn2C1CCCC1)c1ccccc1 (stereo not drawn) | > 30 µM |  | 11.8 µM | > 25 µM | 3.4 µM |
| N#Cc1nc(NCc2ccc(Cl)cc2)c2ncn(Cc3ccccc3)c2n1 | > 30 µM |  | > 30 µM | > 25 µM | 1.5 µM |
| N#Cc1nc(NCCc2ccccc2)c2ncn(Cc3cccnc3)c2n1 | > 30 µM |  | 17.1 µM | 10 µM | 4.4 µM |
| N#Cc1nc(NCCc2ccccc2)c2ncn(Cc3ccccc3)c2n1 | > 30 µM |  | > 30 µM | > 25 µM | 2.4 µM |
| CCCCn1cnc2c(NCc3ccccc3)nc(C#N)nc21 | > 30 µM |  | 4.38 µM | 14 µM | 1.7 µM |
| CCCCn1cnc2c(NCc3ccc(Cl)cc3)nc(C#N)nc21 | > 30 µM |  | 5.06 µM | 10 µM | 0.85 µM |
| COc1ccc(CNc2nc(C#N)nc3c2ncn3Cc2ccccc2)cc1 | > 30 µM | 1 µM | 8.05 µM | 4.5 µM |  |
| Cc1cccc(CNc2nc(C#N)nc3c2ncn3C2CCCC2)c1 | > 30 µM |  | 10.5 µM | > 25 µM | 1.1 µM |
| N#Cc1nc(NCc2ccc(Cl)cc2)c2ncn(CC3CCCCC3)c2n1 | > 30 µM |  | > 30 µM | > 25 µM | > 10 µM |
| CCCCn1cnc2c(NCCc3ccccc3)nc(C#N)nc21 | > 30 µM |  | 17.1 µM | 16 µM | 1.5 µM |
| COc1ccc(Cn2cnc3c(NCc4ccccc4)nc(C#N)nc32)cc1 | > 30 µM | 0.4 µM | 26.9 µM | 11 µM |  |
| CCCCCCNc1nc(C#N)nc2c1ncn2CC1CCCCC1 | > 30 µM |  | > 30 µM | > 25 µM | 3.6 µM |
| CC(Nc1nc(C#N)nc2c1ncn2Cc1ccccc1)c1ccccc1 (stereo not drawn) | > 30 µM |  | > 30 µM | > 25 µM | 1.3 µM |
| CCCCn1cnc2c(NCc3ccc(OC)cc3)nc(C#N)nc21 | > 30 µM | 0.39 µM | 2.28 µM | 6 µM |  |
| CCCCn1cnc2c(NCc3ccc(C)cc3)nc(C#N)nc21 | > 30 µM | 0.55 µM | 5.86 µM | > 25 µM |  |
| Cc1cccc(CNc2nc(C#N)nc3c2ncn3Cc2ccccc2)c1 | > 30 µM |  | 10.5 µM | 3.3 µM | 0.48 µM |
| N#Cc1nc(NCc2ccccc2)c2ncn(C3CCCC3)c2n1 | > 30 µM |  | 13.4 µM | > 25 µM | 1.7 µM |
| N#Cc1nc(NCc2ccccc2)c2ncn(Cc3ccccc3)c2n1 | > 30 µM |  | 12.2 µM | 6 µM | 2 µM |
| N#Cc1nc(NCc2ccccc2)c2ncn(CC3CCCCO3)c2n1 (stereo not drawn) | > 30 µM | 0.24 µM | 10.8 µM | 11 µM |  |

The remaining lines, values ahead:

| IC50 (Cathepsin B) | EC50 (Trypanosoma brucei) | IC50 (Procathepsin L) | IC50 [1] | IC50 (Trypanosoma brucei) | SMILES |
| --- | --- | --- | --- | --- | --- |
| > 30 µM | 0.56 µM | 12.9 µM | > 25 µM |  | Cc1ccc(CNc2nc(C#N)nc3c2ncn3Cc2ccccc2)cc1 |
| > 30 µM |  | 28.4 µM | > 25 µM | 1.5 µM | CCCCCCNc1nc(C#N)nc2c1ncn2C1CCCC1 |
| > 30 µM |  | > 30 µM | > 25 µM | 0.7 µM | CCCCCCNc1nc(C#N)nc2c1ncn2Cc1ccccc1 |
| > 30 µM |  | 5.83 µM | 5 µM | 3.4 µM | CCC(C)CNc1nc(C#N)nc2c1ncn2Cc1ccccc1 (stereo not drawn) |
| 23.6 µM |  | 3.3 µM | 8.3 µM | 1.4 µM | N#Cc1nc(NC2CCCCC2)c2ncn(C3CCCCC3)c2n1 |
| > 30 µM |  | 4 µM | 7 µM | 0.8 µM | COc1ccc(CNc2nc(C#N)nc3c2ncn3C2CCCC2)cc1 |
| > 30 µM |  | 3.91 µM | 11 µM | 0.27 µM | CCCCn1cnc2c(NCc3cccc(C)c3)nc(C#N)nc21 |
| > 30 µM |  | > 30 µM | > 25 µM | 2.2 µM | Cc1cccc(CNc2nc(C#N)nc3c2ncn3CC2CCCCC2)c1 |
| > 30 µM |  | 13.5 µM | 19 µM | 1.2 µM | N#Cc1nc(NCc2ccc(Cl)cc2)c2ncn(C3CCCC3)c2n1 |
| 7.69 µM | 0.9 µM | 1.17 µM | 4.2 µM |  | Cc1ccc(CNc2nc(C#N)nc3c2ncn3CCCO)cc1 |
| 17.7 µM |  | 3.79 µM | 2.3 µM | 0.33 µM | N#Cc1nc(NC2CCCCC2)c2ncn(Cc3ccccc3)c2n1 |
| 19 µM |  | 2.53 µM | 8.3 µM | 12 µM | CCCn1cnc2c(NC3CCCCC3)nc(C#N)nc21 |
